Key:
A549 [1] = assay: Antiproliferative activity against human A549 cells after 48 hrs by SRB method; format: functional, cell-based; conditions: A549, 48 h
A549 [2] = assay: Cellular uptake in human A549 cells at 10 uM by FACS relative to initial rate; format: ADME, cell-based; conditions: a549, 10 µM
Summary of the method: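 A549 cells incubated with 10 μM NBD-labelled compound for varying times, then detached with trypsin and analysed by FACS. Fluorescence over time is expressed as relative cellular fluorescence: the geometric mean of exposed cells divided by the geometric mean of unexposed cells.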

[3] = Chemical stability assessed as half-times of wortmannin formation at pH 6.8 in phosphate buffer saline; format: physicochemical
Summary of the method: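 Compounds were incubated at 1.5 mM Wm equivalents in PBS, pH 6.8, 37°C. Wm (or NBD-Wm) formation was followed by reverse-phase C18 HPLC with methyl-4-hydroxybenzoate as internal standard. For NBD derivatives, 10% acetonitrile and 5% DMSO were added to keep the released product in solution. Half-lives of formation were derived from this.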

SMILES | IC50 (A549 [1]) [µM] | Drug uptake (A549 [2]) | Activity [3] [h]
COC[C@H]1OC(=O)c2coc3c2[C@@]1(C)C1=C(C3=O)[C@@H]2CCC(=O)[C@@]2(C)C[C@H]1OC(=O)CCCCN(C)c1ccc([N+](=O)[O-])c2nonc12 | 12.2 | 1 | –
COC[C@H]1OC(=O)/C(=C\N(C)CCCCCC(=O)O)C2=C(O)C(=O)C3=C([C@H](OC(=O)CCCCN(C)c4ccc([N+](=O)[O-])c5nonc45)C[C@]4(C)C(=O)CC[C@@H]34)[C@]21C | 3.85 | 0.187 | 8
COC[C@H]1OC(=O)/C(=C\NCCCCCC(=O)O)C2=C(O)C(=O)C3=C([C@H](OC(=O)CCCCN(C)c4ccc([N+](=O)[O-])c5nonc45)C[C@]4(C)C(=O)CC[C@@H]34)[C@]21C | 48.7 | 0.0271 | > 100
COC[C@H]1OC(=O)/C(=C\N(C)CCCCCC(=O)O)C2=C(O)C(=O)C3=C([C@H](OC(C)=O)C[C@]4(C)C(=O)CC[C@@H]34)[C@]21C | 0.96 | – | 8.7
COC[C@H]1OC(=O)/C(=C\N(C)c2ccncc2)C2=C(O)C(=O)C3=C([C@H](OC(=O)CCCCN(C)c4ccc([N+](=O)[O-])c5nonc45)C[C@]4(C)C(=O)CC[C@@H]34)[C@]21C | 9.99 | 1.199 | 1.87
COC[C@H]1OC(=O)/C(=C\NCCCCC(NC(C)=O)C(=O)O)C2=C(O)C(=O)C3=C([C@H](OC(C)=O)C[C@]4(C)C(=O)CC[C@@H]34)[C@]21C (stereo partly drawn) | 29.8 | – | > 100
COC[C@H]1OC(=O)/C(=C\N2CCCC2C(=O)O)C2=C(O)C(=O)C3=C([C@H](OC(C)=O)C[C@]4(C)C(=O)CC[C@@H]34)[C@]21C (stereo partly drawn) | 1.79 | – | 9.9
COC[C@H]1OC(=O)/C(=C\N(C)c2ccncc2)C2=C(O)C(=O)C3=C([C@H](OC(C)=O)C[C@]4(C)C(=O)CC[C@@H]34)[C@]21C | 9.86 | 1 | 2.3
COC[C@H]1OC(=O)/C(=C\NCCCCC(=O)O)C2=C(O)C(=O)C3=C([C@H](OC(C)=O)C[C@]4(C)C(=O)CC[C@@H]34)[C@]21C | 27.9 | – | > 100
COC[C@H]1OC(=O)c2coc3c2[C@@]1(C)C1=C(C3=O)[C@@H]2CCC(=O)[C@@]2(C)C[C@H]1OC(C)=O [WORTMANNIN] | 11.4 | – | –
